# Measurements reported in ChEMBL document CHEMBL4321805, “A Conformational Restriction Strategy for the Identification of a Highly Selective Pyrimido-pyrrolo-oxazine mTOR Inhibitor” (J Med Chem, 2019).
# How the values were obtained:
# [1] = AUC (0 to 8 hrs) in Sprague-Dawley rat brain at 5 mg/kg, po by UHPLC-MS analysis; format: ADME, organism-based; parameters: time < 8 hr, dose 5 mg/kg, route oral; conditions: in vivo
# Summary of the method: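 Male Sprague Dawley rats (8 weeks old at delivery), single oral dose of 5 mg/kg, formulation at pH 3. Three rats per time point (30 min, 2, 4, 8 h) under isoflurane; heart-puncture blood into lithium-heparin, then brain collected. Plasma and tissue stored at −80 °C. Samples precipitated with acetonitrile containing diazepam internal standard, then LC–MS.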
# [2] = target: T1, CYP1A2 (Homo sapiens, UniProt P05177); assay: Drug metabolism assessed as recombinant human CYP1A2-mediated compound hydrolysis by measuring parent compound remaining incubated for 60 mins by LC-HRMS analysis; format: ADME; conditions: read-out: Stability
# T1 sequence (P05177 whole entry): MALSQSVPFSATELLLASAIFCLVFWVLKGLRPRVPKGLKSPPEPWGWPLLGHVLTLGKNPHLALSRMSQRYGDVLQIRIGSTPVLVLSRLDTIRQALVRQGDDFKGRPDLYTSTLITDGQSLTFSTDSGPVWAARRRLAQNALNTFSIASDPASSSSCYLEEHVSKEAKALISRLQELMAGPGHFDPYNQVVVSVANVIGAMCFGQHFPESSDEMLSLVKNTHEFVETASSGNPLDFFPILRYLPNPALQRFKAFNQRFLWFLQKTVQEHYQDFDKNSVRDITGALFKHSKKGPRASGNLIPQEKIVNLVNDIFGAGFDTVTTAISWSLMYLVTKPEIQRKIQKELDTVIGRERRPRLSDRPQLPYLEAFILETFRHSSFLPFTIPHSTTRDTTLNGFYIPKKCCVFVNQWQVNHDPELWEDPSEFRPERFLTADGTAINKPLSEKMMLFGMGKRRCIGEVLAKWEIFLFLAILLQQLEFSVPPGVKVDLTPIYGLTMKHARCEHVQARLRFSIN
# Summary of the method: (§1)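 Human recombinant CYP1A1 or CYP1A2 Supersomes (25 pmol/mL) incubated with compound at 1 μM (0.25% DMSO) plus NADP+-regenerating cofactors at 37 °C for 60 min. Reaction stopped with ACN containing internal standard. Parent and metabolites expressed as percentage of total peak areas.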
# [3] = target: T2, CYP1A1 (Homo sapiens, UniProt P04798); assay: Drug metabolism assessed as recombinant human CYP1A1-mediated compound hydrolysis by measuring parent compound remaining incubated for 60 mins by LC-HRMS analysis; format: ADME; conditions: read-out: Stability; summary of the method: as §1
# T2 sequence (P04798 whole entry): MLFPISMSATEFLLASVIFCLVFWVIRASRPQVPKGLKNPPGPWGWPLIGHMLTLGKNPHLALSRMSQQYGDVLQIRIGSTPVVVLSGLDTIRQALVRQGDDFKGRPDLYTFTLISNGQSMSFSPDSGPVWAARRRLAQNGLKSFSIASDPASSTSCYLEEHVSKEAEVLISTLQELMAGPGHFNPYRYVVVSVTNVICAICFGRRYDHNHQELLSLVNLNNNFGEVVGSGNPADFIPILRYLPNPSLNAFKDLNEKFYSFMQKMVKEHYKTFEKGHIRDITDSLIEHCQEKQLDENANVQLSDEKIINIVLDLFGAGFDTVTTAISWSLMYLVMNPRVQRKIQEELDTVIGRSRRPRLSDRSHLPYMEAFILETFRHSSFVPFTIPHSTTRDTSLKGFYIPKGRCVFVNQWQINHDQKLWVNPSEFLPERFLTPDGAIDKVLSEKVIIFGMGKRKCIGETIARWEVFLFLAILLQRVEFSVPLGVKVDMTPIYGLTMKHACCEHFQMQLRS
# [4] = Stability in Beagle dog hepatocytes assessed as parent compound remaining at 5 uM after 3 hrs by LC-MS analysis; format: ADME, cell-based, Canis lupus familiaris, Hepatocyte; conditions: read-out: Stability
# Summary of the method: (§2)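 Cryopreserved hepatocytes in suspension (200 000 cells/well) in Williams medium E with 2 mM L-glutamine and 25 mM HEPES. Test item at a final 5 μM (0.5% DMSO). Sampled at 0, 15, 60, 90 and 180 min. Precipitated with ACN, then LC–MS. Controls: 7-ethoxycoumarin and hepatocyte-free medium; n = 2.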
# [5] = Stability in human hepatocytes assessed as parent compound remaining at 5 uM after 3 hrs by LC-MS analysis; format: ADME, cell-based, Hepatocyte; conditions: read-out: Stability; summary of the method: as §2
Structure (SMILES),AUC [1],remaining at 1 h [2],remaining at 1 h [3],"remaining at 3 h, 5 µM [4]","remaining at 3 h, 5 µM [5]"
C[C@@H]1COCCN1c1nc(-c2cnc(N)cn2)nc2c1C[C@@H]1COCCN21,104 ng·h/g,–,–,–,–
C[C@@H]1COCCN1c1nc(-c2cnc(N)nc2)nc2c1C[C@@H]1COCCN21,–,99.7%,73.3%,93%,93.2%
